Values joined by “and” are separate entries in the source; they are usually repeats but may differ in a detail not shown here. Equal entries are not always repeated.
Assays:
[1] = tested on: Mus musculus; assay: (§1) Percentage uM/kg); format: functional; parameters: concentration or dose not given beside the values
In short: (§2)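 Female ICR (CD-1) mice (18–20 g) infected with P. berghei NK 173, following Peters' 4-day test. Dosing was intraperitoneal for 4 days, with four to five mice per group. Parasitemia was counted and inhibition calculated against infected untreated controls. Survey dose 35.5 μmol/kg. ED50/ED90 came from doses of 0.5–10 mg/kg, with parasitemia read on day 4.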

[2] = tested on: Plasmodium falciparum; assay: In vitro antimalarial activity against Plasmodium falciparum FCB1; format: functional, organism-based
In short: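 P. falciparum FCB1 (chloroquine-resistant) cultured continuously in human erythrocytes. Ring-synchronized cultures at 1% parasitemia and 1% final hematocrit were exposed to serial dilutions, with methanol or DMSO ≤0.1%. Cultures received [3H]-hypoxanthine and were incubated 48 h at 37 °C. Incorporated radioactivity was compared with drug-free controls, and IC50 was taken by nonlinear regression of log(dose)-response. Mean of three experiments.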

[3] = tested on: Mus musculus; assay: as §1; format: functional; in short: as §2
[4] = tested on: Mus musculus; assay: as §1; format: functional; in short: as §2; remark: listed apart in the source
[5] = tested on: Mus musculus; assay: as §1; format: functional; in short: as §2; remark: listed apart in the source
[6] = tested on: Mus musculus; assay: as §1; format: functional; in short: as §2; remark: listed apart in the source
[7] = Plasmatic Half-life after intravenous administration to rat; format: ADME, organism-based; conditions: plasma
[8] = Half-life at pH 1; format: ADME; conditions: buffer
[9] = tested on: Mus musculus; assay: In vivo antimalarial activity against Plasmodium berghei NK 173 infected mice (Mus musculus) administered i.p. at the end of 4 day; format: functional; in short: as §2
[10] = tested on: Mus musculus; assay: (§3) In vivo antimalarial activity against Plasmodium berghei NK173 infected mice (Mus musculus) administered intraperitoneal. at the end of 4 day; format: functional; conditions: ip, 96 h; in short: as §2
[11] = tested on: Mus musculus; assay: as §1; format: functional; in short: as §2; remark: listed apart in the source
[12] = tested on: Mus musculus; assay: In vivo antimalarial activity against Plasmodium berghei NK173 infected mice (Mus musculus) administered intraperitoneally. at the end of 4 day; format: functional; conditions: ip, 96 h
In short: (§4)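 Female ICR (CD-1) mice (18–20 g), 4–5 per group, infected with P. berghei NK 173 and dosed intraperitoneally for 4 days at 0.5 to 10 mg/kg (Peters protocol). Parasitemia was counted at day 4, and inhibition was calculated against infected untreated controls. ED50 and ED90 were derived from these counts.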

[13] = tested on: Mus musculus; assay: as §3; format: functional; in short: as §4
[14] = Mus musculus, ip, 96 h, read-out: ED90

Row | Structure (SMILES) | Parasitemia [1] | IC50 [2] | Parasitemia [3] | Parasitemia [4] | Parasitemia [5] | Parasitemia [6] | half-life [7] | half-life [8] | ED90 [9] | ED90 [9, 14] | ED50 [10] | Parasitemia [11] | ED50 [12] | ED90 [13] | ED90 [13, 14]
1 | C[C@@H]1CC[C@H]2[C@@H](C)[C@](OCC(=O)O)(C(F)(F)F)OC3O[C@]4(C)CC[C@@H]1[C@]32OO4 (some centres undefined) | 47.5% | 30.4 nM |  |  |  |  |  |  |  |  |  |  |  |  | 
2 | C[C@@H]1CCC2[C@@H](C)[C@](OO)(C(F)(F)F)OC3O[C@]4(C)CCC1[C@]32OO4 (some centres undefined) | 5.5% | 13.2 nM | 28.3% | 36.8% | 41.7% |  |  |  |  |  |  |  |  |  | 
3 | C[C@@H]1CC[C@H]2[C@@H](C)[C@](O)(C(F)(F)F)O[C@@H]3O[C@]4(C)CC[C@@H]1[C@]32OO4 | 4% | 9.4 nM | 10.7% |  |  | 22.1% | 1.43 h |  |  |  |  |  |  |  | 
4 | C[C@@H]1CCC2[C@@H](C)[C@](OCC(F)(F)F)(C(F)(F)F)OC3O[C@]4(C)CCC1[C@]32OO4 (some centres undefined) | 0% | 8.3 nM | 0% |  |  |  |  | 215 h |  |  |  |  |  |  | 
5 | CO[C@@]1(C(F)(F)F)OC2O[C@]3(C)CCC4[C@H](C)CCC([C@H]1C)[C@@]24OO3 (some centres undefined) | 0% | 0.8 nM | 0% |  |  | 0% |  | 660 h | 17.5 µM/kg | 6.4 mg/kg | 1.25 mg/kg and 3.4 µmol/kg | 0% |  |  | 
6 | C[C@@H]1CC[C@H]2[C@@H](C)[C@](OCC=O)(C(F)(F)F)OC3O[C@]4(C)CC[C@@H]1[C@]32OO4 (some centres undefined) | 0.2% | 21.4 nM | 7.8% | 46.8% | 26.8% |  |  |  |  |  |  | 29.6% |  |  | 
7 | CCO[C@@]1(C(F)(F)F)OC2O[C@]3(C)CCC4[C@H](C)CCC([C@H]1C)[C@@]24OO3 (some centres undefined) | 0% | 3.3 nM | 0% |  |  | 0% |  | 500 h |  |  |  | 3.8% |  |  | 
8 | C[C@@H]1CCC2[C@@H](C)[C@@H](O)OC3O[C@]4(C)CCC1[C@]32OO4 (some centres undefined) |  |  |  |  |  |  | 0.438 h |  |  |  |  |  |  |  | 
9 | COC1O[C@@H]2O[C@]3(C)CCC4[C@H](C)CCC([C@H]1C)[C@]42OO3 (some centres undefined) | 2.2% | 3.5 nM | 5.5% | 48.1% | 39.2% |  |  |  |  |  |  |  | 2.5 mg/kg and 8.4 µmol/kg | 28.5 µM/kg | 8.5 mg/kg
10 | C[C@@H]1CC[C@H]2[C@@H](C)[C@](OCC(O)CO)(C(F)(F)F)OC3O[C@]4(C)CC[C@@H]1[C@]32OO4 (some centres undefined) | 2.1% | 0.9 nM | 12.1% |  | 28.8% | 46.3% |  |  |  |  |  |  |  |  | 
11 | C[C@@H]1CC[C@H]2[C@@H](C)[C@](OCc3ccc(C(=O)[O-])cc3)(C(F)(F)F)OC3O[C@]4(C)CC[C@@H]1[C@]32OO4.[Na+] (some centres undefined) | 25.9% | 10.6 nM | 26.8% | 25.6% | 34.9% |  |  | 680 h |  |  |  |  |  |  | 
12 | COc1ccc(N[C@@]2(C(F)(F)F)OC3O[C@]4(C)CCC5[C@H](C)CCC([C@H]2C)[C@@]35OO4)cc1 (some centres undefined) | 0% | 12.3 nM | 0% | 8.1% | 0.1% |  |  | 30 h |  |  |  | 0% |  |  | 
